Key:
[1] = Pharmacokinetics: free serum IAsp concentration; format: in vivo, human (Japanese patients with type 1 diabetes); settings: Japanese T1D patients; 0.2 U/kg single s.c. dose; least squares mean
How it was run: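 Randomized, double-blind crossover with 3–12 days between dosing visits. After an overnight fast, patients received 0.2 U/kg subcutaneously into the lower abdominal wall. A euglycemic clamp held BG at 5.5 mmol/L, with sampling from 10 min pre-dose to 12 h post-dose. Free serum IAsp (PEG-precipitated) was measured by validated ELISA (LLOQ 10 pmol/L). Times were taken from raw individual profiles and analysed by linear mixed model.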

[2] = test system: Japanese patients with type 1 diabetes; experiment: Safety assessments; format: in vivo, human; settings: Japanese T1D patients; 0.2 U/kg single s.c. dose
How it was run: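 Monitored through screening, two single 0.2 U/kg subcutaneous dosing visits and follow-up 7–21 days after second dose. Covered adverse events, injection site reactions, hypoglycemia, safety laboratory parameters, vital signs, physical examination and ECG. Hypoglycemia counted as confirmed if severe (third-party assistance) or plasma glucose <3.1 mmol/L. Summary statistics covered all patients receiving at least one dose.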

insulin aspart [IAsp]
t Early 50% Cmax [1]: 29.3 min
t max [1]: 1.14 h
Confirmed hypoglycemic episodes or injection site reactions [2]: No confirmed hypoglycemic episodes or injection site reactions
Serious adverse events [2]: no serious adverse events
Tolerability [2]: well tolerated

From publication PMC5835461 (Journal of Diabetes Investigation, 2017)
